Reference: the EternaBench riboswitch data

Tested on: MS2 coat protein
Assay: apparent Kd, MS2 coat protein; higher = weaker binding; RNA-MaP array; FMN 200 µM where present
In short: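 Two titrations, one without ligand and one with constant ligand, were run with SNAP-549-labelled MS2 coat protein from 0.7 or 1.5 nM, doubling to 3 µM. The targets were designs transcribed by stalled E. coli RNA polymerase on Illumina sequencing-chip clusters, in 100 mM Tris-HCl pH 7.5, 80 mM KCl, 4 mM MgCl2, BSA, DTT, yeast tRNA and Tween-20. The apparent Kd is the median of filtered per-cluster binding-curve fits, with green signal normalised to red-channel RNA signal and control-cluster median Fmax.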

[1] = designed as: ON switch for flavin mononucleotide, no ligand
[2] = ligand present: flavin mononucleotide, designed as: ON switch for flavin mononucleotide
[3] = designed as: OFF switch for flavin mononucleotide, no ligand
[4] = ligand present: flavin mononucleotide, designed as: OFF switch for flavin mononucleotide

Sequence | apparent Kd [1] | apparent Kd [2] | apparent Kd [3] | apparent Kd [4]
GUAGCAUACCGAGGAUAUUCAUACCGGAAACGGACAUGAGGAUCACCCAUGUUUAGAAAUAAUUGGGAGAAGGCGGAAUGCUAC | 232 nM | 44.7 nM | – | –
CGUCGAUACCAGAAGGACAUGAGGAUCACCCAUGUAGGAUAUGGGUGACCGGGAUGGCAGACACGGUGCCCGGGCACAUGCGAC | 28.9 nM | 9.54 nM | – | –
GAUAUGUUAGGAUAUCGGAAAACGGCCCACUGGCACGGAAGCGAGAAGGGACAUGAGGAUCACCCAUGUGAAAG | – | – | 48.1 nM | 31.4 nM
AAUAUGUUGCAGAAGGUUAUAUUUUUUUCGUACCUCAUGACAUGAGGAUCACCCAUGUAUUUGUUGAAGGAUAUGCAAUAUAUU | – | – | 21.5 nM | 17.7 nM
AAAUCAGUAGGAUAUACGAUUUUGUACUAGACAGAGGAACCACAUGAGGAUCACCCAUGUAGAAGGACUAGAUA | – | – | 16.4 nM | 13.9 nM
CAGGAUAGAGGAUAUACAUAGAUACAGAUUCAUAUAAUCCUACAUGAGGAUCACCCAUGUAGAAGGCUAUCCUG | – | – | 15 nM | 46.4 nM
CUCAAACAUGAGGAUCACCCAUGUGUUGUCGUGGGAGGAUAUCCCGGUUCGGUGGCGUCGGGAGAAGGCCUAUGUC | 68 nM | 35 nM | – | –
AAUUCGCGAGGAUAUACAUGAGGAUCACCCAUGUGUGUACGCAUGCACUUCAUAGGUUGUAGAAGGCGUGAGAU | – | – | 19.7 nM | 29.4 nM
ACUCUGCGAGGAUAUACAUGAGGAUCACCCAUGUGCGAGUUACUUGUGAGGUCGGUUGGUAGAAGGCGCGGAGA | – | – | 99.4 nM | 134 nM
GCCGCCCGAUCUGGCUUUUGGGCUAGAAGGGCAUAUGUGGUCCAGGACAUGAGGAUCACCCAUGUGCAGGAUAUAGCCCACCAC | – | – | 13.7 nM | 24.1 nM
UUGAUUAUACAAGGAUAUCAAUUGUAUACAAGUCUUACAUGAGGAUCACCCAUGUUAAAUUUUUUUGAGAAGGUGUGUUGUCAG | 33.9 nM | 28.5 nM | – | –
GGUUCGAAAGUGAGGAUAUGCUGGUCCUUGGAUCAGCAGAAGGCACAUGAGGAUCACCCAUGUCCAAGCGGACC | – | – | 59 nM | 398 nM
GGAUCGAAAGUGAGGAUAUGCUGGUCCUUGGAUCAGCAGAAGGCACAUGAGGAUCACCCAUGUGAUUUCGAUCC | – | – | 16.6 nM | 25 nM
UUAUGAGAGCAGGAUAUCUUAUUUUUUUUUUGUGGAGAAGGGCUGACAUGAGGAUCACCCAUGUGGUCCUAGAU | – | – | 27.9 nM | 32.9 nM
CGAUAUGAUAGAGGAUAUGUUUAACAUGAGGAUCACCCAUGUGACAUGGGAUUAAUAUAUAACUUACAGAAGGCUAUUCAAUCG | – | – | 34.4 nM | 52.4 nM
CGGCGGAAAGGAUAUGCAGUAAUAUCCAAAUGUGGGCCACGACAUGAGGAUCACCCAUGUAGAAGGUUCAGCCG | – | – | 14.7 nM | 13.6 nM
AAGACGUGGGAAGGAUAUCUGGAAUAUCGGUCGAGAGAAGGUCCCUCGACAUGAGGAUCACCCAUGUAACGCGGUCUACCGUGU | 596 nM | 494 nM | – | –
UUGAAUUGAAACAUGAGGAUCACCCAUGUGUCAUAGUUGACAUAGGAUAUGCUUAUACUUUUAAAGCAGAAGGAUGACGAUACU | 19.8 nM | 7.46 nM | – | –
CGAUCGUUGCAGAAGGUUAUAAUUUUAUCUACAUGUUUAACAUGAGGAUCACCCAUGUUUUUGAUGAAGGAUAUGCAAGGGUCG | – | – | 6.88 nM | 7.12 nM
AGAUAGAUAGCGAUAUGAUCGAGAGAUCAUGUCGCUAAAUUUAGAAGGACAUGAGGAUCACCCAUGUAGGAUAUGGGUAUAGAA | 404 nM | 149 nM | – | –
AGCAGACGAGGAUAUAGAUUUAAGUACAUGAGGAUCACCCAUGUACACAUGUAUUUAGAUUUAGAAGGCGUCUGCU | – | – | 666 nM | 664 nM
GUAGCAUACCGAGGAUAUUCAUGGAAUAAAUAAACAUGAGGAUCACCCAUGUGGCGAAAGCCUAGGGAGAAGGCGGAAUGCUAC | 269 nM | 446 nM | – | –
UUGGACGUCGUAGGAUAUGUAGGAUAUUCCUACAUGAGGAUCACCCAUGUUGACAUAGAAGAAGGACAGAAGGACGAUGUCCAU | 88.3 nM | 4.86 nM | – | –
UCCUUGGUACAGAAGGACCGAGCUCCGUAGCAGGUAGGAUAUGUACAUGAGGAUCACCCAUGUCAGCGGUAAUUGCCAGUAUAC | – | – | 54.6 nM | 27.7 nM
CUGUUAUAGGUCCAGAAUUACAACAUGAGGAUCACCCAUGUGCAGGAUAUCGAGUUAAUUUUCAACGAGAAGGGCAUAGUCACG | – | – | 35.9 nM | 67.6 nM
UAUAUAAUUAAGAGCUGGAAUAAAACAUGAGGAUCACCCAUGUAGGAUAUCAGCACGAUAAGUGCUGAGAAGGACAACCAGCUC | – | – | 15.8 nM | 16.9 nM
AAUAAACAUGAGGAUCACCCAUGUCCCACCAGCCAAGGAUAUGGGCCCGCCGCACAGGUACCAGAAGGUGGCUGCC | 165 nM | 55.7 nM | – | –
GGAGCACGCACAGGAUAUCCGGCGACGCUCGUCGGAGAAGGGUGACAUGAGGAUCACCCAUGUACGUGCAACUCAGUUUGAGAG | 43.6 nM | 36.1 nM | – | –

Sequence | apparent Kd [1] | apparent Kd [2] | apparent Kd [3] | apparent Kd [4]
UUCGGGAACUCUAUGGGCCGCUACAUGAGGAUCACCCAUGUGCAGGAUAUAGGUGUCACUACCGCCUAGAAGGGCACAGAAAGA | – | – | 41.4 nM | 58.6 nM
CUGGAUCACGCAGGAUAUUACAUGAGGAUCACCCAUGUCAGAACUGCAAUAUCGUCUCCUCGUUGUGAGAAGGGCGGAAUCAUA | – | – | 13.8 nM | 19.9 nM
GUCAGCUCGUGAGGAUAUACAACACCGCUUCGGCAGUGUAUUAAGAUCACAUGAGGAUCACCCAUGUAGAAGGCACGAGCUGAU | – | – | 12.9 nM | 255 nM
CUAUCAAGCAAGGAUAUGCAAUUUAUUAUUUAUGCAGAAGGUGCAACAUGAGGAUCACCCAUGUUUCUGGGUUU | – | – | 51.5 nM | 91.5 nM
AGUACUCAAAGAGUACCCAUACGGACAUGAGGAUCACCCAUGUAGGAUAUGCUACUCAAAGAGUAGUAGAAGGACAUAUACCUC | – | – | 8.91 nM | 15.7 nM
GCGAAUUAGUGAGGAUAUACAUAAUUUAAAACUGUAGAAGGCACAAUCCUCAAGACAUGAGGAUCACCCAUGUGGUAUUACGCU | – | – | 138 nM | 861 nM
AACAGGACAGGAUAUACAUGAGGAUCACCCAUGUAGGAAACAAGCAGAGUACCAAAAAGUAGAAGGGUCAUGGA | – | – | 60.2 nM | 79.5 nM
UUAUCUUGUCAAGGAUAUGUAGUAUUGAUCUGAAAACAUGAGGAUCACCCAUGUAUAUGGUGGGAACAGAAGGUGAAUGUUGAA | – | – | 823 nM | 727 nM
CCCUCACAUGAGGAUCACCCAUGUUAGGAUAUCCACCGUUGAUGGUGCCGAAUCGGUAGGAGAAGGAACAUACA | – | – | 23.2 nM | 54.6 nM
CCGGACAUUCGGACAUGAGGAUCACCCAUGUAGGCGGAUUCACAGGAUAUAAGUUCGUCCGAGACUUAGAAGGGUGGCUUCCGA | 119 nM | 54.6 nM | – | –
UAGGUACAUGAGGAUCACCCAUGUGAGGAUAUAGUUGAAGAUUGCGAGAGGGAGAGGACUAGAAGGCACAGUGG | – | – | 50.5 nM | 69 nM
GGCAUACAUGAGGAUCACCCAUGUUCAACCUAGAUAGGAUAUGGGCCUCUUGUAUUAGGCCCAGAAGGAUCUGUAA | 103 nM | 29.6 nM | – | –
GUGUUGUCAGGAUAUCUUACAUAACUAUCGUUGUUACCAUUGGAGAAGGGACAUGAGGAUCACCCAUGUUAUCC | – | – | 22.3 nM | 23.7 nM
GAUCCACAUGAGGAUCACCCAUGUCAGGAUAUGAUACUAUGUACUUCGGUACAUAGUAUCAGAAGGGACAGAUC | – | – | 168 nM | 108 nM
UGGUCAUGAUCAGGAUAUUAACAUGGGCUACAUUAAGAAGGGAUAGUGAGAUACGAACUGAACGACAUGAGGAUCACCCAUGUU | 40.4 nM | 30.4 nM | – | –
AGCGGAUAACAGUAGGAUAUGGCCAACGCCACAUGAGGAUCACCCAUGUCGUACCGGCACCUGGACUAGAAGGACUGCCUCCCGC | 30.8 nM | 14.5 nM | – | –
UCGGCGCGAGGAUAUGCGGCUGGUGCUUCGGGCCCUGGCGUACAUGAGGAUCACCCAUGUAGAAGGCGCGCCGC | – | – | 11.7 nM | 14.7 nM
GGUACCAUCACAGGAUAUCGUAUCCUUUGGGUACGAGAAGGGUGAUAACAUGAGGAUCACCCAUGUGGUACCGGGCGUGAGCCC | 1340 nM | 323 nM | – | –
ACAUGAGAUCGAGGAUAUUUUGUACCUACAUGUGACAUGAGGAUCACCCAUGUGGUAAGUAUGAGAAAGAAGGCGAAGAUAUGU | 41.4 nM | 22.1 nM | – | –
UUACAGUACAGGUAGGAUAUGUAGGGUGGUACAUGAGGAUCACCCAUGUAUCCACCCUUCGAACGGCAGAAGGGCCCGUCACUGC | 22 nM | 15.4 nM | – | –
ACUUGUUACUUAAUCAUUGAUUUGUAGGAUAUACGUACAUGAGGAUCACCCAUGUUACAUGGUAUGUAGAAGGACAUCUAAUUU | – | – | 11 nM | 11.2 nM
CAGUACUGAGGAUAUACAUGAGGAUCACCCAUGUUUUCCAGCUAGGAUACUAGCAAAUGUAGAAGGCAGUACUG | – | – | 25.1 nM | 249 nM
GGAGACCUCACAGGAUAUGCUGGACUUUGUCCAGCAGAAGGGUGAACACAUGAGGAUCACCCAUGUGGUCUCCAAAUAUUUAAU | 816 nM | 74.2 nM | – | –
AAAGCAAUGUCAUGCUCACCGGACAGAAGGCAAUGUGGGCAGCCCGACAUGAGGAUCACCCAUGUUGAGGAUAUGUCCCGUCCU | – | – | 2.53 nM | 2.54 nM
UGUGUGUCAGGAUAUCGCGCGCGCGCGGAAAUGUGUGUGUGUGAGAAGGGACAUGAGGAUCACCCAUGUGCGCG | – | – | 115 nM | 263 nM
CCAGGCUUCGAGAAGGACAUGAGGAUCACCCAUGUGCGUGUGAAGCAGCCGUGAGGCUGCAUCAUGUAGGAUAUCGGAGUCUGU | – | – | 72.2 nM | 391 nM
AUUUGCGAAUCAGGAUAUGGACCAGCACAUGAGGAUCACCCAUGUCUGCCGGCGAGCCGGCUAGGCCAGAAGGGAUGUGCUCAA | 87 nM | 18.2 nM | – | –
